{"source": "paper PMC3572763", "about": "(Molecular pharmaceutics, 2013)", "key": {"[1]": {"assay": "Chemical stability in pH buffers", "assay_type": "physicochemical", "conditions": "for T1/2 −pH 6.0: pH 6.0 buffer; for T1/2 −pH 6.0 / T1/2 pH 7.4: value given in h; for T1/2 pH 7.4: pH 7.4 buffer"}, "PEPT1 [2]": {"target": "T1, PEPT1 (Homo sapiens, UniProt P46059)", "T1 sequence (P46059 1-708)": "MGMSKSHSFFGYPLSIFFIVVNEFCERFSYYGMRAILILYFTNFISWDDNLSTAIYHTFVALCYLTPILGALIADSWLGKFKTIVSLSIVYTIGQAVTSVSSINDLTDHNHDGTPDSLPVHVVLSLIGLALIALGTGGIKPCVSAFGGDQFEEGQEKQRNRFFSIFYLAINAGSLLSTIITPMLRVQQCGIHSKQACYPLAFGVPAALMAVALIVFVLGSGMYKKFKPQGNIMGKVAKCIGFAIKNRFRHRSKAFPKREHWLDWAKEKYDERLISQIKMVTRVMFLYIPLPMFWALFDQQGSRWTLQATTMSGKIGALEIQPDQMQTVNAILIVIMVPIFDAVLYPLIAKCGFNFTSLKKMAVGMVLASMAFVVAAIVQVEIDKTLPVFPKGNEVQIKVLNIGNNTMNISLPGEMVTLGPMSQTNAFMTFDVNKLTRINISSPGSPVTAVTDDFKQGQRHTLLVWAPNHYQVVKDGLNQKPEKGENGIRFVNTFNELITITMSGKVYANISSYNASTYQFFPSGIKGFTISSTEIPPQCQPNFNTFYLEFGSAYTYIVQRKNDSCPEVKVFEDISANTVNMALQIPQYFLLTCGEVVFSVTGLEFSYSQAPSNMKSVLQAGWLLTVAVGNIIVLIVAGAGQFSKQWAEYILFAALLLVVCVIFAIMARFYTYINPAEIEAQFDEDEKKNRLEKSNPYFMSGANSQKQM", "assay": "[3H]Gly-Sar uptake inhibition in Caco-2 cells", "assay_type": "cell-based", "procedure,_shortened": "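Caco-2 cells seeded at 5.0 × 10^4/well and grown 10 days. Washed and preincubated 15 min in pH 6.0 MES uptake buffer, then exposed 30 min at 37°C to 10 μM Gly-Sar (~1% [3H]) plus test compound 0.05–5 mM. Cells washed with ice-cold PBS, lysed in MeOH/water 1:1, counted by scintillation; IC50 by nonlinear fit; mean ± SEM, n = 3.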"}, "Type B strains": {"system": "Type B strains", "conditions": "tissue culture; cited from earlier work"}, "Caco-2 monolayers": {"system": "Caco-2 monolayers", "assay": "Caco-2 cell monolayers permeability", "assay_type": "in vitro ADME, human", "conditions": "A to B"}, "[3]": {"conditions": "cited from earlier work"}, "Type A strains": {"system": "Type A strains", "conditions": "tissue culture; cited from earlier work"}, "PEPT1 [4]": {"target": "T1, PEPT1", "assay": "Direct uptake in PEPT1 over-expressing HeLa cells", "assay_type": "cell-based", "conditions": "1 mM"}, "[5]": {"system": "H1N1 NWS/33 strain of influenza", "conditions": "cited from earlier work"}, "rat jejunum": {"system": "rat jejunum", "assay": "Single-pass intestinal", "assay_type": "in vivo", "conditions": "rat jejunal perfusion"}, "[6]": {"system": "human lysosomal neuraminidase", "conditions": "cited from earlier work"}, "[7]": {"conditions": "mice; for AUC24hr / Cmax / Tmax hrs: GOCarb measured in plasma; for oral bioavailability: 10 mg/kg oral gavage relative to 1 mg/kg IV"}, "[8]": {"conditions": "literature; cited from earlier work"}, "[9]": {"conditions": "from literature, cited from earlier work"}}, "note": "Like-named read-outs stand apart in the source and are kept apart here."}
{"smiles": "CCOC(=O)C1=C[C@@H](OC(CC)CC)[C@H](NC(C)=O)[C@@H](NC(=N)N)C1", "note": "[GOC ethyl ester]", "values": [{"measurement": "T1/2 −pH 6.0", "setting": "[1]", "value": ">20", "unit": "h"}, {"measurement": "T1/2 pH 7.4", "setting": "[1]", "value": ">20", "unit": "h"}]}
{"smiles": "CCC(CC)O[C@@H]1C=C(C(=O)O)C[C@H](NC(=N)N)[C@H]1NC(C)=O", "note": "[GOCarb, 4-Guanidine oseltamivir carboxylate]", "values": [{"measurement": "competition with [3H]Gly-Sar", "setting": "PEPT1 [2]", "value": "little competition"}, {"measurement": "fold more potent than OC", "setting": "Type B strains", "value": "~13", "unit": "fold"}, {"measurement": "permeability across Caco-2 monolayers", "setting": "Caco-2 monolayers", "value": "negligible permeability"}, {"measurement": "intestinal permeability", "setting": "[3]; in rats", "value": "< 5", "unit": "%"}, {"measurement": "oral bioavailability", "setting": "[3]; species not stated in abstract", "value": 4, "unit": "%"}, {"measurement": "fold more potent than OC", "setting": "Type A strains", "value": "approximately 100 fold"}, {"measurement": "uptake into transfected or non-transfected cells", "setting": "PEPT1 [4]", "value": "virtually no uptake"}, {"measurement": "IC50", "setting": "[5]; H1N1 NWS/33 strain of influenza", "value": 0.9, "unit": "nM"}, {"measurement": "approximate EC50", "setting": "[5]; versus the A/NWS/33 virus, dashed line in Figure 8", "value": "~5", "unit": "ng/mL"}, {"measurement": "hydrolysis in buffers", "setting": "[1]; all pHs, up to 20 hours", "value": "limited hydrolysis"}, {"measurement": "T1/2 −pH 6.0", "setting": "[1]", "value": ">20", "unit": "h"}, {"measurement": "T1/2 pH 7.4", "setting": "[1]", "value": ">20", "unit": "h"}, {"measurement": "jejunal permeability", "setting": "rat jejunum", "value": "very low permeability"}, {"measurement": "jejunal permeability", "setting": "rat jejunum; listed as parent drug", "value": "essentially zero permeability"}, {"measurement": "fold more potent in inhibiting human lysosomal neuraminidase as compared to OC", "setting": "[6]", "value": "~ 10 fold"}, {"measurement": "AUC24hr", "setting": "[7]; 1 mg/kg IV", "value": "487 ± 206", "unit": "ng·h/mL"}, {"measurement": "AUC24hr", "setting": "[7]; 10 mg/kg po-fasted", "value": "278 ± 52", "unit": "ng·h/mL"}, {"measurement": "Cmax", "setting": "[7]; 10 mg/kg po-fasted", "value": "50.9 ± 35.8", "unit": "ng/mL"}, {"measurement": "Tmax hrs", "setting": "[7]; 10 mg/kg po-fasted", "value": "1.3 ± 0.6", "unit": "h"}, {"measurement": "AUC24hr", "setting": "[7]; 10 mg/kg po-fed", "value": "291 ± 87", "unit": "ng·h/mL"}, {"measurement": "Cmax", "setting": "[7]; 10 mg/kg po-fed", "value": "65.4 ± 26.8", "unit": "ng/mL"}, {"measurement": "Tmax hrs", "setting": "[7]; 10 mg/kg po-fed", "value": "3.0 ± 1.2", "unit": "h"}, {"measurement": "oral bioavailability", "setting": "[7]; fasted", "value": "approximately 5%"}, {"measurement": "oral bioavailability", "setting": "[7]; fed", "value": "approximately 5%"}]}
{"smiles": "CC(C)[C@H](N)C(=O)OCCOCn1cnc2c(=O)[nH]c(N)nc21", "note": "[Valacyclovir]", "values": [{"measurement": "bioavailability in humans", "setting": "[8]", "value": "up to 80%"}, {"measurement": "T1/2 −pH 6.0", "setting": "[9]; pH 6.0", "value": "ND^b 69.7 h^c"}, {"measurement": "T1/2 pH 7.4", "setting": "[9]; pH 7.4", "value": "ND^b >8 h^c"}]}
